According to ChEMBL document CHEMBL3286182, “4-aminoquinolone piperidine amides: noncovalent inhibitors of DprE1 with long residence time and potent antimycobacterial activity” (J Med Chem, 2014):
≈ marks a conversion by molar mass, not a printed value. Calls of active or inactive are those of the source. No cut-off for these calls is given here.

How the values were obtained:
[1] = system: Mycobacterium tuberculosis; experiment: Antimycobacterial activity against Mycobacterium tuberculosis H37Rv after 5 days by standard microdilution method; type: functional; conditions: 120 h
[2] = Inhibition of Mycobacterium smegmatis recombinant DprE1 using farnesylphosphoryl-beta-D-ribofuranose as substrate assessed as conversion of amplex red to resorufin after 30 mins; set-up: species or system Mycolicibacterium smegmatis
Outline: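 Msm DprE1 (thioredoxin-6His fusion of Msm Rv3790) at 75 nM, preincubated 30 min with 10 μM FAD. Buffer: 50 mM glycylglycine pH 8.5, 200 mM potassium glutamate, 0.002% Brij-35, 2% DMSO, 25 °C. Started with 300 μM farnesylphosphoryl-β-D-ribofuranose, 0.01 mg/mL HRP and 50 μM Amplex Red.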

[3] = system: Pseudomonas aeruginosa; experiment: Antimicrobial activity against Pseudomonas aeruginosa ARC546 at 100 uM; type: functional, organism-based
Outline: (§1)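 Nonmycobacterial panel of Candida albicans, Gram-negative and Gram-positive pathogens.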

[4] = system: Mycolicibacterium smegmatis; experiment: Antimicrobial activity against Mycobacterium smegmatis ATCC 607 at 100 uM; type: functional, organism-based
[5] = system: Staphylococcus aureus; experiment: Antimicrobial activity against Staphylococcus aureus ARC517 at 100 uM; type: functional, organism-based; outline: as §1
[6] = system: Escherichia coli; experiment: Antimicrobial activity against Escherichia coli ARC523 at 100 uM; type: functional, organism-based; outline: as §1
[7] = system: Klebsiella pneumoniae; experiment: Antimicrobial activity against Klebsiella pneumoniae ARC1865 at 100 uM; type: functional, organism-based; outline: as §1
[8] = system: Haemophilus influenzae; experiment: Antimicrobial activity against Haemophilus influenzae ARC446 at 100 uM; type: functional, organism-based; outline: as §1
[9] = system: Escherichia coli; experiment: Antimicrobial activity against Escherichia coli ARC524 at 100 uM; type: functional, organism-based; outline: as §1
[10] = system: Candida albicans; experiment: Antimicrobial activity against Candida albicans ARC527 at 100 uM; type: functional, organism-based; outline: as §1
[11] = system: Mycolicibacterium smegmatis; experiment: Antimicrobial activity against Mycobacterium smegmatis mc2155 at 100 uM; type: functional, organism-based; conditions: str. MC2 155
[12] = system: Haemophilus influenzae; experiment: Antimicrobial activity against Haemophilus influenzae ARC158 at 100 uM; type: functional, organism-based; outline: as §1
[13] = system: Mycobacterium tuberculosis; experiment: Antimycobacterial activity against Mycobacterium tuberculosis H37Rv under hypoxic condition after 6 days by resazurin assay; type: functional
[14] = system: Pseudomonas aeruginosa; experiment: Antimicrobial activity against Pseudomonas aeruginosa ARC545 at 100 uM; type: functional, organism-based; outline: as §1
[15] = system: Streptococcus pneumoniae; experiment: Antimicrobial activity against Streptococcus pneumoniae ARC548 at 100 uM; type: functional, organism-based; outline: as §1

SMILES: Cn1ncc(C(=O)N2[C@@H]3CC[C@H]2C[C@@H](Nc2cc(=O)n(C)c4cc(F)c(F)cc24)C3)c1Cl
- MIC [1]: 0.12 µM (≈ 0.0554 µg/mL)
- IC50 [2]: 8 nM

SMILES: Cn1ncc(C(=O)N2CCC(Nc3cc(=O)[nH]c4cc(F)ccc34)CC2)c1Cl
- Activity [3]: inactive
- Activity [4]: inactive
- Activity [5]: inactive
- Activity [6]: inactive
- Activity [7]: inactive
- Activity [8]: inactive
- Activity [9]: inactive
- Activity [10]: inactive
- MIC [1]: 3.1 µM (≈ 1.25 µg/mL)
- Activity [11]: inactive
- Activity [12]: inactive
- Activity [13]: inactive
- Activity [14]: inactive
- Activity [15]: inactive
- IC50 [2]: 7 nM

SMILES: Cn1ncc(C(=O)N2CCC(Nc3cc(=O)n(C)c4cc(F)c(F)cc34)CC2)c1Cl
- Activity [3]: inactive
- Activity [4]: inactive
- Activity [5]: inactive
- Activity [6]: inactive
- Activity [7]: inactive
- Activity [8]: inactive
- Activity [9]: inactive
- Activity [10]: inactive
- MIC [1]: 3.1 µM (≈ 1.35 µg/mL)
- Activity [11]: inactive
- Activity [12]: inactive
- Activity [13]: inactive
- Activity [14]: inactive
- Activity [15]: inactive
- IC50 [2]: 20 nM

SMILES: Cc1onc(C(=O)N2[C@@H]3CC[C@H]2C[C@@H](Nc2cc(=O)[nH]c4cc(F)c(F)cc24)C3)c1C
- MIC [1]: 0.06 µM (≈ 0.0257 µg/mL)
- IC50 [2]: 7 nM

SMILES: CN(c1cc(=O)[nH]c2ccccc12)C1CCN(C(=O)c2cnn(C)c2Cl)CC1
- Activity [3]: inactive
- Activity [4]: inactive
- Activity [5]: inactive
- Activity [6]: inactive
- Activity [7]: inactive
- Activity [8]: inactive
- Activity [9]: inactive
- Activity [10]: inactive
- MIC [1]: > 250 µM
- Activity [11]: inactive
- Activity [12]: inactive
- Activity [13]: inactive
- Activity [14]: inactive
- Activity [15]: inactive
- IC50 [2]: 18000 nM

SMILES: Cn1ncc(C(=O)N2CCC(Oc3cc(=O)[nH]c4ccccc34)CC2)c1Cl
- Activity [3]: inactive
- Activity [4]: inactive
- Activity [5]: inactive
- Activity [6]: inactive
- Activity [7]: inactive
- Activity [8]: inactive
- Activity [9]: inactive
- Activity [10]: inactive
- MIC [1]: 50 µM (≈ 19.3 µg/mL)
- Activity [11]: inactive
- Activity [12]: inactive
- Activity [13]: inactive
- Activity [14]: inactive
- Activity [15]: inactive
- IC50 [2]: 8000 nM

SMILES: Cn1ncc(C(=O)N2CC(Nc3cc(=O)[nH]c4ccccc34)C2)c1Cl
- MIC [1]: 50 µM (≈ 17.9 µg/mL)
- IC50 [2]: 1800 nM

SMILES: CCn1c(=O)cc(NC2CCN(C(=O)c3cnn(C)c3Cl)CC2)c2ccccc21
- Activity [3]: inactive
- Activity [4]: inactive
- Activity [5]: inactive
- Activity [6]: inactive
- Activity [7]: inactive
- Activity [8]: inactive
- Activity [9]: inactive
- Activity [10]: inactive
- MIC [1]: > 100 µM
- Activity [11]: inactive
- Activity [12]: inactive
- Activity [13]: inactive
- Activity [14]: inactive
- Activity [15]: inactive
- IC50 [2]: > 100000 nM

SMILES: C[C@H]1C[C@H](Nc2cc(=O)[nH]c3ccccc23)CCN1C(=O)c1cnn(C)c1Cl
- MIC [1]: 12.5 µM (≈ 5 µg/mL)
- IC50 [2]: 26 nM

SMILES: Cn1ncc(C(=O)N2CCC(Nc3cc(=O)[nH]c4ccc(F)cc34)CC2)c1C(F)(F)F
- Activity [3]: inactive
- Activity [4]: inactive
- Activity [5]: inactive
- Activity [6]: inactive
- Activity [7]: inactive
- Activity [8]: inactive
- Activity [9]: inactive
- Activity [10]: inactive
- MIC [1]: 6.2 µM (≈ 2.71 µg/mL)
- Activity [11]: inactive
- Activity [12]: inactive
- Activity [13]: inactive
- Activity [14]: inactive
- Activity [15]: inactive
- IC50 [2]: 21 nM

SMILES: Cc1onc(C(=O)N2CCC(Nc3cc(=O)[nH]c4cc(F)c(F)cc34)CC2)c1C
- Activity [3]: inactive
- Activity [4]: inactive
- Activity [5]: inactive
- Activity [6]: inactive
- Activity [7]: inactive
- Activity [8]: inactive
- Activity [9]: inactive
- Activity [10]: inactive
- MIC [1]: 0.2 µM (≈ 0.0805 µg/mL)
- Activity [11]: inactive
- Activity [12]: inactive
- Activity [13]: inactive
- Activity [14]: inactive
- Activity [15]: inactive
- IC50 [2]: 18 nM

SMILES: COc1cc(NC2CCN(C(=O)c3cnn(C)c3Cl)CC2)c2ccccc2n1
- MIC [1]: > 200 µM
- IC50 [2]: 78000 nM

SMILES: Cn1ncc(C(=O)N2[C@@H]3CC[C@H]2C[C@@H](Nc2cc(-c4ccccc4)[nH]c(=O)c2)C3)c1Cl
- MIC [1]: 1.6 µM (≈ 0.701 µg/mL)
- IC50 [2]: 53 nM

SMILES: Cn1cc(C(=O)N2CCC(Nc3cc(=O)[nH]c4ccccc34)CC2)cn1
- Activity [3]: inactive
- Activity [4]: inactive
- Activity [5]: inactive
- Activity [6]: inactive
- Activity [7]: inactive
- Activity [8]: inactive
- Activity [9]: inactive
- Activity [10]: inactive
- MIC [1]: 140 µM (≈ 49.2 µg/mL)
- Activity [11]: inactive
- Activity [12]: inactive
- Activity [13]: inactive
- Activity [14]: inactive
- Activity [15]: inactive
- IC50 [2]: 2200 nM

SMILES: Cn1ncc(C(=O)N2CCC(Nc3cc(=O)[nH]c4c(F)cccc34)CC2)c1Cl
- Activity [3]: inactive
- Activity [4]: inactive
- Activity [5]: inactive
- Activity [6]: inactive
- Activity [7]: inactive
- Activity [8]: inactive
- Activity [9]: inactive
- Activity [10]: inactive
- MIC [1]: 3.1 µM (≈ 1.25 µg/mL)
- Activity [11]: inactive
- Activity [12]: inactive
- Activity [13]: inactive
- Activity [14]: inactive
- Activity [15]: inactive
- IC50 [2]: 11 nM

SMILES: Cn1ncc(C(=O)N2[C@@H]3CC[C@H]2C[C@H](Nc2cc(=O)[nH]c4ccc(F)cc24)C3)c1Cl
- MIC [1]: > 200 µM
- IC50 [2]: 43000 nM

SMILES: C[C@H]1C[C@@H](Nc2cc(=O)[nH]c3ccccc23)CCN1C(=O)c1cnn(C)c1Cl
- MIC [1]: > 200 µM
- IC50 [2]: > 10000 nM

SMILES: Cn1ncc(C(=O)N2CCC(Nc3n[nH]c4ccc(F)cc34)CC2)c1Cl
- MIC [1]: > 100 µM
- IC50 [2]: 113 nM

SMILES: Cn1ncc(C(=O)N2CCC(Nc3cnnc4ccccc34)CC2)c1Cl
- MIC [1]: > 200 µM
- IC50 [2]: > 10000 nM

SMILES: Cn1ncc(C(=O)N2CCC(Nc3cc(-c4ccccc4)[nH]c(=O)c3)CC2)c1Cl
- MIC [1]: 50 µM (≈ 20.6 µg/mL)
- IC50 [2]: 3000 nM

SMILES: Cn1ncc(C(=O)N2CCC(Nc3cc(=O)[nH]c4ccccc34)C2)c1Cl (stereo not drawn)
- MIC [1]: > 200 µM
- IC50 [2]: 4700 nM

SMILES: Cn1ncc(C(=O)N2[C@@H]3CC[C@H]2C[C@@H](Nc2cc(=O)n(C)c4ccc(F)cc24)C3)c1Cl
- MIC [1]: 0.25 µM (≈ 0.111 µg/mL)
- IC50 [2]: 12 nM

SMILES: Cn1ncc(C(=O)N2[C@@H]3CC[C@H]2C[C@@H](Nc2cc(=O)[nH]c4cc(F)c(F)cc24)C3)c1Cl
- MIC [1]: 0.06 µM (≈ 0.0269 µg/mL)
- IC50 [2]: 9 nM
